An excerpt weighted towards active compounds, which were near 2.9% of everything screened.
5HT1E ag: 5-HT1E receptor agonists, primary screen, cell-based, HTS | 0.69% of 65,000 active | CHO 5-HT1E Ga15 NFAT-bla reporter, FRET; 0% DMSO wells, 100% control agonist wells | activation, % at 6 µM | AID 574, 2007;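 active = activation above a set limit, the screen-wide mean activation plus 3 SD, cut at about 8.5% in these data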;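 also: 100% = positive control agonist at 1 µM giving full maximal response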
SKBR3 24h inh: SK-BR-3 proliferation inhibitors, primary screen, cell-based, human, 24 h. 0.47% of 41,000 active. SK-BR-3 viability, CellTiter-Glo ATP luminescence; active compounds read low. viability, % at 10 µM. AID 847, 2007;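 active = viability at or below the median of all test compounds minus 3 SD, in both replicates if run twice, cut at about 45% in these data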;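 also: 100% = median untreated cell wells and 0% = median positive control drug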
HEK293 NFkB inh: inhibitors of PMA/ionomycin-induced NF-kB reporter, primary screen, antigen receptor NF-kB inhibitor project, cell-based, HEK-293 luciferase reporter, luminescence. HEK-293 NF-kB luciferase reporter. inhibition, % at 3 µM. 0.21% of 62,000 active. AID 465, 2006;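 active = inhibition above the mean of all tested compounds plus 3 SD, cut at about 40% in these data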;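 also: 0% = stimulated DMSO wells and 100% = 10 µM reference inhibitor 5653914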
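Reagent: PMA plus ionomycin mix as NF-kB-activating stimulus. Assay system: NF-kB luciferase reporter HEK-293 cells. Technique: luminescence from luciferase substrate reagent. Incubation: 1 h compound pre-incubation, 16 h PMA/ionomycin at 37 °C. Benchmarks: DMSO only as uninhibited control, 10 µM reference inhibitor as full inhibition. Repeats: tested once.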
HTR1E antagonist: 5-HT1E receptor antagonists, primary screen, cell-based, HTS; inhibition, % at 6 µM; 5-hydroxytryptamine receptor 1E (Homo sapiens), P28566; CHO 5-HT1E Ga15 NFAT-bla reporter, FRET, antagonist; 0.99% of 65,000 active; AID 571, 2007;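 active = inhibition above a set limit, the mean inhibition across every tested compound plus 3 SD, cut at about 29% in these data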;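 also: signal is the 460 over 535 nm emission ratio of beta-lactamase substrate; 0% = agonist plus DMSO wells and 100% = wells without agonist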
5HT1a antag: human 5-HT1a receptor antagonists, primary screen, cell-based, CHO, Ga15 NFAT-bla reporter; 5-hydroxytryptamine receptor 1A (Homo sapiens), P08908; CHO 5-HT1a Ga15 NFAT-bla reporter, antagonist mode; inhibition, % at 10 µM; 0.68% of 62,000 active;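 active = inhibition above the mean of all tested compounds plus 3 SD, cut at about 43% in these data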;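 also: receptor stimulated by 5-CT agonist at 100 nM near EC80; beta-lactamase reporter measured by ratiometric fluorescence of a cleavable substrate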
Target sequence (P08908 whole entry, looked up): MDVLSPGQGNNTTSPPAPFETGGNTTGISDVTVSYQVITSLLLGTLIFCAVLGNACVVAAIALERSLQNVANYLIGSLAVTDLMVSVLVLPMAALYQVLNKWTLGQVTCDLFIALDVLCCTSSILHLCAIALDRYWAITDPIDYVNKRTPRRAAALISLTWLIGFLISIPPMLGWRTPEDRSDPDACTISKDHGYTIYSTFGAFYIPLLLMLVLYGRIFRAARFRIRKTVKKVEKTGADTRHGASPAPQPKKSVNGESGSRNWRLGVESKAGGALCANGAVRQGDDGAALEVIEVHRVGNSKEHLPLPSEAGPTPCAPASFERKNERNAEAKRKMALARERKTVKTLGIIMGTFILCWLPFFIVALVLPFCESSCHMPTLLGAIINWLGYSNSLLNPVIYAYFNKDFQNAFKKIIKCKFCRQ
HTR1A agonist: human 5-HT1a receptor agonists, primary screen, cell-based, CHO, Ga15 NFAT-bla reporter; 5-hydroxytryptamine receptor 1A (Homo sapiens), P08908; CHO 5-HT1a Ga15 NFAT-bla reporter, FRET ratio; 0% basal, 100% maximal reference agonist; activation, % at 10 µM; 0.56% of 65,000 active; AID 567, 2006;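 active = activation above the screen-wide mean activation plus 3 SD, cut at about 19% in these data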;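 also: 0% = DMSO wells and 100% = 5-CT at EC100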
* marks the source's active call; other numbers are inactive results; . = no result shown.

SMILES	5HT1E ag	SKBR3 24h inh	HEK293 NFkB inh	HTR1E antagonist	5HT1a antag	HTR1A agonist
O=C(Cn1cc2c(n1)CCCC2)NC1CCCCCC1	0	.	-2	8	2	-2
CCCC1C2CN(C(C)C)CC=C2C(C#N)=C(N)C1(C#N)C#N (stereo not drawn)	2	.	7	0	-4	6
COc1ccc2[nH]c(=O)c3c(c2c1)OC(C)(C)C=C3	0	116	30	24	60*	-1
Cc1cc2oc(=O)cc(CN3CCC(C)CC3)c2c(C)c1Cl	-1	90	7	-8	13	3
COc1ccc(C(=O)C(CN2CCOCC2)c2ccccc2)cc1F (stereo not drawn)	0	97	31	39*	76*	-2
O=C(O)c1oc2ccc(Br)cc2c1-n1cccc1	0	96	17	-3	-2	-3
CCOc1cc(C)c(S(=O)(=O)Nc2ccc(Cl)cn2)cc1C	27*	87	0	7	12	-2
Cc1conc1NC(c1cccs1)c1ccc2cccnc2c1O (stereo not drawn)	-1	77	2	19	25	-3
C=CCn1c(SCc2ccc(F)cc2)nc2c1c(=O)[nH]c(=O)n2C	0	.	5	16	-1	-4
O=C(NCC1CCCO1)c1ccc(S(=O)(=O)N2CCCCC2)cc1 (stereo not drawn)	-1	90	9	-12	-2	-2
O=C(CCCC(=O)N(CC(=O)NC1CCCCC1)Cc1ccc2c(c1)OCO2)Nc1ccccn1	0	106	-1	1	-1	-1
Nc1ccc2c(C(F)(F)F)cc(=O)oc2c1	2	109	12	42*	8	6
CCCCc1ccc(Nc2nc(CCC)cc(=O)[nH]2)cc1	0	85	-8	6	45*	-2
C=CCc1ccccc1OCC(CN1CCCCC1)OC(C)=O (stereo not drawn)	1	60	10	-2	29	-1
COc1cc(-c2c(C#N)c(N)nc(SCc3ccncc3)c2C#N)cc(OC)c1OC	2	73	26	2	3	0
Cc1cc(NC(=O)COC(=O)c2ccc(S(=O)(=O)N3CCCc4ccccc43)cc2)no1	-1	.	29	32*	11	-4
COc1ccc(-c2c3c(=O)n(C)c(=O)n(C)c3cn2C2CCCCC2)cc1	0	80	18	6	8	-1
COc1ccc(C2CC(c3c(O)cc(C)oc3=O)=NCCS2)c(OC)c1 (stereo not drawn)	-1	.	25	65*	39	-4
Cn1c(CSc2ncccn2)nnc1SCC(=O)N1CCCc2ccccc21	0	24*	23	5	-3	0
Cc1cc(C)nc(SC2=CS(=O)(=O)c3ccccc32)n1	1	82	22	28	28	0
OC(COc1ccccc1Cl)CN1CCN(CC(O)COc2ccccc2Cl)CC1 (stereo not drawn)	0	72	15	8	58*	5
COc1nc(OC)nc(N2CCC(C(=O)Nc3cccc4c3CCCC4)CC2)n1	0	72	3	1	0	22*
COc1cccc(Cn2nnc(C(=O)NCc3ccccc3Cl)c2N)c1	0	.	7	1	3	-2
COc1nc(NCCc2ccc(OC)c(OC)c2)nc(OC)n1	0	92	6	-5	12	1
CCC(=O)Oc1ccc2c(C)cc(=O)oc2c1C	0	84	10	6	6	65*
SMILES	5HT1E ag	SKBR3 24h inh	HEK293 NFkB inh	HTR1E antagonist	5HT1a antag	HTR1A agonist
O=C(COC(=O)C1CCCCC1C(=O)N1CCc2ccccc21)NCc1ccco1 (stereo not drawn)	2	.	11	-5	13	2
COc1ccc(C(c2nnnn2CCc2ccccc2)N2CCN(C3CCCC3)CC2)cc1OC (stereo not drawn)	-1	74	9	0	7	1
Cc1cc(NC(=O)CSc2ccc(-c3nc4cc(C)c(C)cc4[nH]3)cn2)no1	1	114	24	31*	22	1
CC1(C)CC(=O)C2=C(C1)Nc1ccccc1NC2c1nc2ccccc2[nH]1 (stereo not drawn)	0	.	2	34*	-6	0
O=C(O)C1C2C=CC(C2)C1C(=O)NCCc1cccc(Cl)c1 (stereo not drawn)	12*	94	14	8	0	8
[O-][n+]1onc2c1CCc1c-2nn(-c2ccccc2Cl)[n+]1[O-]	0	117	12	34*	60*	-5
S=C(Nc1ccccn1)c1ccccn1	-1	104	-27	33*	4	3
C=CCc1ccccc1OCC(O)CN1CCN(c2ccccc2OC)CC1 (stereo not drawn)	1	60	10	-1	91*	2
COc1ccc(-c2noc(CCCC(=O)O)n2)cc1	0	108	52*	7	11	4
CCOC(=O)C(C)Sc1nc(-c2ccco2)cc(C(F)(F)F)c1C#N (stereo not drawn)	0	86	22	13	23	1
Cc1cccc(C)c1NC(=O)C(c1ccccc1)N1CCC2(CC1)OCCO2 (stereo not drawn)	0	34*	26	4	-4	-3
CC(=O)N1CCc2cc(C(=O)CN3CCN(c4cccc(Cl)c4)CC3)ccc21	26*	.	13	-2	18	14
Cc1ccc(C(C)NC(=O)c2ccco2)cc1C (stereo not drawn)	-1	85	-10	10	7	0
CCN(CC)CCNC(=O)c1c(O)c2c([nH]c1=O)CCCC2	0	118	7	7	2	-1
Nc1ccc2oc3ncccc3c(=O)c2c1	-1	95	.	2	.	0
O=C(Nc1nc(-c2ccccn2)cs1)c1ccc(Cl)s1	1	.	8	44*	28	-2
Cc1cccc(C)c1OCC(O)CN (stereo not drawn)	24*	129	8	3	-3	-4
COc1cc(C)c(S(=O)(=O)N2CCOCC2)cc1C(C)C	0	87	4	1	3	-2
COc1ccc(-c2nnc(NC(=O)c3ccc(S(=O)(=O)N4CCCc5ccccc54)cc3)o2)cc1	0	78	15	-2	62*	-1

Compound activity as filed in PubChem.
